Results reported in PMC8265689 (Journal of the American Chemical Society, 2021).

Key:
[1] = in MeOH, used as standard; cited from earlier work
DU-145 cells [2] = assay: Chou–Talalay synergy determination with vinblastine; format: cell-based, human; conditions: light conditions
Method in brief: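 DU-145 cells (7000/well, DMEM with 10% FBS and penicillin/streptomycin) were grown overnight (16 h, 37 °C, 5% CO₂). They were pretreated 1 h with test compound (10–1 μM) or vehicle (1% DMSO), then switched to vinblastine (10–0.5 nM) or vehicle, in quadruplicate. Blue light 460–470 nm for 20 min, then 72 h. MTT read at 570 nm, blank-subtracted, as percent effect. Chou–Talalay EC50 and CI computed per combination.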

DU-145 cells [3] = assay: DU-145 viability; format: cell-based, human; conditions: 5 μM, vinblastine 0–5 nM, blue light, Figure 7C
Method in brief: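 DU-145 cells (7000/well) were grown overnight, then given test compound (5 μM, 1% DMSO) in octuplicate for 1 h at 37 °C. Medium was replaced with vinblastine (5 nM; 2.5 or 5 nM in one set) or vehicle. Plates received blue LED light (460–470 nm, 20 min, 56 J/cm²) or were kept dark, then 72 h. MTT read at 570 nm, blank-normalized, as percent of vehicle control.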

Compound | Quantum yield of singlet oxygen production (ΦΔ) [1] | synergism with vinblastine (Chou–Talalay) (DU-145 cells [2]) | synergy with vinblastine (viability) (DU-145 cells [3])
[Ru+2].c1ccc(-c2ccccn2)nc1.c1ccc(-c2ccccn2)nc1.c1ccc(-c2ccccn2)nc1 [[Ru(bpy)3]^2+] | 0.81 | – | –
[Ru(tpy)(Me2dppn)(py)](PF6)2 [Compound 27, reference compound] | – | weaker synergism | does not
